Assay outcomes: PubChem BioAssay, Broad Institute
ARNT-TACC3 inh = disruptors of human ARNT/TACC3 interaction. Q9Y6A5. AlphaScreen His-ARNT PAS-B/GST-TACC3 binding, luminescence; TACC3 fragment carries E629A point mutation. inhibition, % at 9.99 µM. hit rate 0.66% among 390,000. AID 623870;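 active = mean inhibition of replicates at least 50% and at least half of replicates each reaching 50%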;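 note: 0% = complete ARNT plus TACC3 wells and 100% = ARNT alone without TACC3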
CAL PDZ FP-1 = CAL PDZ (human) peptide binding inhibition | hit rate 0.92% among 300,000 | purified CAL PDZ, TMR-peptide fluorescence polarization, 1 h | Q9HD26 | inhibition, % at 24.9 µM;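 active = mean inhibition of at least 30% with at least half of replicates also reaching 30%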;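 note: 0% = DMSO neutral control and 100% = excess unlabeled competitor peptide PRC23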
CAL PDZ FP-2 = inhibitors of human CAL PDZ peptide binding | Q9HD26 | purified CAL PDZ, TMR-peptide fluorescence polarization, 1 h | inhibition, % at 20 µM | hit rate 0.02% among 330,000 | AID 504414;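 active = highest replicate inhibition of at least 40%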;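 note: plate controls were DMSO neutral control wells for no effect and unlabeled competitor peptide control wells for full effect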
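Material – purified CerCALP PDZ construct · Detection – FP readout, S and P plane fluorescence · Measure – percent inhibition from loss of millipolarization · Controls – unlabelled peptide for full inhibition, DMSO wells as neutral · Probe or stimulus – TMR-labelled reporter peptide T*-PRC34 bound in PDZ groove · Times – 1 h at RT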
Starred values were filed as active, the others as inactive; nt = no result shown. The list is not random: actives were taken first. Their share in the collection is about 1.2%.

SMILES | ARNT-TACC3 inh | CAL PDZ FP-1 | CAL PDZ FP-2
COc1ccc(S(=O)(=O)Nc2ccc3c(c2)CC(=O)N([C@H](C)CO)C[C@H](C)[C@H](CN(C)S(=O)(=O)c2ccc(F)cc2)O3)cc1 | 19.9 | nt | nt
O=C(OCC(=O)N1CCOCC1)c1cccc(S(=O)(=O)N2CCCc3ccccc32)c1 | -7.4 | -2.4 | -0.1
Cc1[nH][nH]c(=O)c1C(c1ccc(-c2ccc(Cl)c(Cl)c2)o1)c1c(C)[nH][nH]c1=O | 61.3* | -3.7 | -1.3
CN(Cc1ccccc1C#N)S(=O)(=O)c1cccs1 | -2.9 | nt | -0.4
C[C@H]1CCCCO[C@@H](CN(C)Cc2ccc3c(c2)OCO3)[C@@H](C)CN([C@@H](C)CO)C(=O)c2cc(N(C)C)ccc2O1 | 7.6 | nt | nt
C[C@H]1CCCCO[C@@H](CN(C)S(=O)(=O)c2ccccc2)[C@@H](C)CN([C@@H](C)CO)C(=O)c2cc(NC(=O)C3CCCCC3)ccc2O1 | 0.2 | nt | nt
Cc1ccn2c(NC3CCCC3)c(-c3ccccn3)nc2c1 | 30.8 | -2.2 | -0.1
COc1ccc(CNC(=O)C2CCCN(S(=O)(=O)c3cccc4nsnc34)C2)cc1 (stereo not drawn) | -1.1 | -3.7 | -2.7
CC(=O)Nc1cccc(NC(=O)CSc2nn3c(=O)c(C)nnc3s2)c1 | 66.8* | nt | -0.6
O=C(c1cc(-c2ccc(Cl)cc2Cl)on1)N1CCCC1 | -2.3 | 35.5* | -1.6
O=C(C[C@H]1CC[C@H]2[C@@H](COC[C@H](O)CN2Cc2nccs2)O1)NCc1ccc(Cl)cc1 | -4.3 | nt | nt
C[C@@H]1CCCCO[C@@H](CN(C)C(=O)Nc2ccc3c(c2)OCO3)[C@H](C)CN([C@@H](C)CO)C(=O)c2cc(NC(=O)CCC(F)(F)F)ccc2O1 | -0.6 | nt | nt
COc1ccc(-c2ccc3c(c2)[C@@H]2[C@@H](CCN2C(=O)NC2CCCCC2)[C@H](CO)N3C)cc1 | 9.8 | nt | nt
Cc1ccc(C)c(S(=O)(=O)Nc2cc(SCC(=O)O)c(O)c3ccccc23)c1 | 54.1* | 17.3 | 45.2*
O=C(CCCN1C(=O)c2ccccc2C1=O)NC1CCCCCC1 | -3.3 | nt | 0.4
O=S(=O)(N[C@@H]1CC[C@H](CCn2cc(-c3ccccn3)nn2)O[C@@H]1CO)c1cccc(F)c1 | 91.5* | nt | nt
Cc1cc(Cl)cc(C)c1OCC(=O)NC1CCCCCC1 | nt | 48.5* | -0.4
COc1cccc(/C=N/Nc2ccccc2C(=O)O)c1O | 1.0 | 80.8* | 0.2
Cc1ccc(S(=O)(=O)Nc2ccc3c(c2)C(=O)N([C@@H](C)CO)C[C@@H](C)[C@@H](CN(C)Cc2ccncc2)OCCCC[C@@H](C)O3)cc1 | -3.7 | nt | nt
NCC[C@@H]1CC[C@@H](NC(=O)C2CCC2)[C@@H](CO)O1 | 5.2 | nt | nt
COC(=O)c1cc2ccccc2c([N+](=O)[O-])c1O | -1.9 | 107.7* | -0.3
Cc1ccc(S(=O)(=O)N(C)C[C@@H]2Oc3ccc(NC(=O)CCN4CCOCC4)cc3C(=O)N([C@@H](C)CO)C[C@@H]2C)cc1 | -0.4 | nt | nt
CC1CN(C(=O)COC(=O)c2cccc(S(=O)(=O)N3CCc4ccccc43)c2)CC(C)O1 (stereo not drawn) | 0.4 | 59.4* | 19.4
Clc1ccc(OCCOCCN2CCc3ccccc3C2)c(Cl)c1 | -6.4 | -3.3 | -1.0
COc1ccccc1CN(C)S(=O)(=O)c1cccs1 | -0.7 | 64.1* | -0.6
SMILES | ARNT-TACC3 inh | CAL PDZ FP-1 | CAL PDZ FP-2
CC(=O)c1sc(NC(=O)CCCc2nc3ccccc3c(=O)[nH]2)nc1-c1ccccc1 | 4.2 | 52.1* | -1.4
Cc1ccc(O)c(NC(=O)CSc2n[nH]c(-c3ccccc3)n2)c1 | -1.4 | 1.2 | -0.9
COc1ccc(NC(=O)N[C@@H]2CC[C@@H](CCn3cc(-c4ccccn4)nn3)O[C@@H]2CO)cc1 | 47.8* | nt | nt
CC12N=C3SCc4ccccc4CN3[C@H](c3ccccc3O1)[C@H]2CO | 0.1 | nt | nt
O=C(NC1CCN(C(=O)Nc2cccc(Cl)c2)CC1)c1ccco1 | 5.6 | 58.1* | -0.1
CC(=O)N(Cc1cc(=O)[nH]c2ccccc12)c1cccc(C)c1 | 13.4 | -5.8 | -1.6
O=C(C[C@H]1CC[C@@H]2[C@H](COC[C@@H](O)CN2Cc2ccccc2F)O1)NCc1ccccc1F | -8.8 | nt | nt
CCC(CO)NCc1ccc(Br)cc1 (stereo not drawn) | nt | -0.5 | -3.1
COc1ccc(NC(=O)N(C)C[C@@H]2OCCCC[C@@H](C)Oc3ccc(NS(=O)(=O)c4ccccc4)cc3C(=O)N([C@H](C)CO)C[C@@H]2C)cc1 | -8.9 | nt | nt
C[C@@H]1CN([C@H](C)CO)S(=O)(=O)c2ccc(C#C[C@@H](C)O)cc2O[C@H]1CN(C)C(=O)CN(C)C | -6.3 | nt | nt
COc1cccc(C=Nc2ccccc2C(=O)Nc2nccs2)c1OC | 19.4 | nt | 0.1
O=C(c1ccccc1)N1CCN(CC(O)COCC2CC=CCC2)CC1 (stereo not drawn) | -0.1 | 0.6 | 1.0
O=C(C[n+]1ccc(Cc2ccccc2)cc1)Nc1ccc([N+](=O)[O-])cc1Cl | -1.6 | 0.7 | -3.7
Cc1ccc(S(=O)(=O)N(C)CC(=O)NCCCn2nc(C)cc2C)cc1 | -10.9 | 62.4* | 1.2
